STAT1 act-1 = STAT1 signaling activation; AID 932; 200,000 tested, 2.6% active; activation (% of control), % at 5.5 µM; NIH 3T3 STAT1-luciferase reporter, IFN-gamma, luminescence; 100% = IFN-gamma alone, no compound;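 active = activation above the screen-wide mean activation plus 3 SD, cut at about 130% in these data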;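 also: raw ratio to IFN-gamma control signal so 100% means no change and 0% no light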
STAT1 inh = STAT1 signaling inhibition. inhibition, % at 5.5 µM. 200,000 tested, 0.35% active. NIH 3T3 STAT1-luciferase reporter, IFN-gamma, luminescence;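 active = inhibition above a set limit, the mean inhibition across all tested compounds plus 3 SD, cut at about 34% in these data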;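 also: 0% = IFN-gamma with DMSO and 100% = IFN-gamma with 300 µM nifuroxazide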
FLuc inhib CS = counter-screen for luciferase assay inhibitors: firefly luciferase inhibition; AID 1006; ATPLite firefly luciferase biochemical luminescence, 10 min; P08659; 200,000 tested, 1.5% active; inhibition, % at 10 µM;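 active = inhibition above about 50% when tested at 10 µM, limit read from the data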
Target sequence (P08659 whole entry, looked up): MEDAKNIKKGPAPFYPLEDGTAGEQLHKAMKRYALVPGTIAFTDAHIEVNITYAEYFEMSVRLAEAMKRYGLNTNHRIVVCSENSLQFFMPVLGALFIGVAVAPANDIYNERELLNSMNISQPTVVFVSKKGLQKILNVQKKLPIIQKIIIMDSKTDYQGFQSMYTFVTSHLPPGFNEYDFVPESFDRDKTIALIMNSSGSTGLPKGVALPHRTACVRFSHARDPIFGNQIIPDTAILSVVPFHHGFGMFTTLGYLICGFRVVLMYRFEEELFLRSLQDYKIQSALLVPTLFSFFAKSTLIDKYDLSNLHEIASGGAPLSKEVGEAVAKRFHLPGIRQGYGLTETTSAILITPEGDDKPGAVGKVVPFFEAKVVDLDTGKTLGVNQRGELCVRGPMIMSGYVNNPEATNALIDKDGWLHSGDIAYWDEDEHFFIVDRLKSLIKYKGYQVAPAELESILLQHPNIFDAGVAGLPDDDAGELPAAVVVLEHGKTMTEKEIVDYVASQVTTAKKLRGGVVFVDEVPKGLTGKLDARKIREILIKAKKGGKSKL
STAT3 act-1 = STAT3 signaling activation; U3A cells, IL-6 STAT3-luciferase reporter, luminescence; 100% = signal with IL-6 EC80 alone; activation (% of control), % at 5.6 µM; 190,000 tested, 0.91% active; AID 871;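 active = activation above the screen-wide mean of compound activation plus 3 SD, cut at about 130% in these data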;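 also: 0% = background luminescence of wells with medium and substrate only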
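Test system: STAT3-luciferase reporter U3A cells; Detection: reporter luminescence signal; Times: 1 h compound pre-exposure, 6 h IL-6 stimulation, 37 °C; Benchmarks: IL-6-only high control; Also added: IL-6 stimulus at 33 ng/mL final.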
STAT3 blocker = inhibitors of IL-6 induced STAT3 signaling. U3A cells, IL-6 STAT3-luciferase reporter, luminescence; host cell line lacks STAT1. inhibition, % at 5.5 µM. 190,000 tested, 0.89% active. AID 862;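 active = inhibition above the mean inhibition across all screened compounds plus 3 SD, cut at about 44% in these data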;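 also: 0% = DMSO only wells and 100% = 100 µM nifuroxazide control wells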
FLuc act counter = affects firefly luciferase, flagging false hits in luciferase stimulation screens. P08659. ATPlite luciferase biochemical, luminescence, 10 min; 0 = ATP-free wells, 1 = DMSO control. activation factor at 10 µM. 200,000 tested, under 10 active. AID 1027;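 active = luciferase activation factor, scaled between plate controls, of at least 2 with compound at 10 µM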
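Assay system: Luciferase/luciferin detection reagent, cell-free biochemical luciferase assay / Read-out: luciferase activation / Benchmarks: No-ATP low control, compound-free enzyme-plus-ATP high control / Medium: PBS buffer for ATP / Detection: luminescence measurement of luciferase light output / Schedule: 10 min at ambient temperature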
STAT3 act-2 = STAT3 activation, confirmation assay; 1,200 tested, 64% active; U3A STAT3-luciferase reporter, IL-6 potentiation, luminescence; U3A cells lack STAT1; 100 means same as IL-6 alone; potentiation (% of control), % at 5.7 µM; shares compounds with STAT3 act-1;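 active = percent activation of the STAT3 luciferase reporter above a set limit taken from the earlier primary screen, cut at about 130% in these data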;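 also: 0% = background signal of medium plus substrate and 100% = median of IL-6 with DMSO wells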
NFkB act STAT3ct = NF-kappaB activation in STAT3 activator counter-screen. shares compounds with STAT3 act-1. 1,200 tested, 11% active. activation (% of control), % at 5.7 µM. human cells, NF-kappaB reporter activation; in the data active = activation above about 120%;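 also: reporter induced by TNF-alpha stimulation; 100% = median of stimulated DMSO wells and 0% = no signal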
STAT1 act-2 = activates STAT1, counter-screen to STAT3 activators; shares compounds with STAT3 act-1; NIH 3T3 STAT1-luciferase reporter, IFN-gamma, luminescence; activation (% of control), % at 5.7 µM; 1,200 tested, 13% active; AID 1318;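 active = activation above the solvent-only control well mean plus 3 SD, set per screening run, cut at about 120% in these data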;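 also: 100% = IFN-gamma with DMSO median signal so 100% means no change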
The depositor's hits bear a star; . = no result given. An excerpt weighted towards active compounds, which were near 4.9% of everything screened.

SMILES	STAT1 act-1	STAT1 inh	FLuc inhib CS	STAT3 act-1	STAT3 blocker	FLuc act counter	STAT3 act-2	NFkB act STAT3ct	STAT1 act-2
COCCNC(=O)c1ccc2ccccc2n1	100	0	0	106	1	1	.	.	.
S=C1NC2(CCCC2)Nc2ccccc21	89	10	-2	143*	-48	1	144*	100	93
Cc1cc(C(=O)Nc2nc(-c3ccccn3)cs2)ccc1[N+](=O)[O-]	96	4	-4	100	2	1	.	.	.
Cc1ccc(N(C(=O)Cn2nnc(-c3ccccc3)n2)C(C(=O)NC2CCCCC2)c2ccccn2)cc1C (stereo not given)	101	1	-2	103	-6	1	.	.	.
Cc1ccc(Nc2nnc(SCC(=O)NCCN3C(=O)CSC3=O)s2)cc1	102	-2	46	98	-2	0.5	.	.	.
S=C1NC2(CCCCC2)Nc2ccccc21	90	9	-2	138*	-42	1	121	96	92
CCCCS(=O)(=O)Nc1ccc2cn[nH]c2c1	100	-2	-2	143*	-47	1	139*	101	99
COC(=O)c1n[nH]c2ccccc12	98	2	-7	160*	-66	1.1	154*	102	95
CC(CNC(=O)C(C)(C)C)NC(=O)C(C)(C)C (stereo not given)	103	-3	-5	99	3	1.1	.	.	.
COC(=O)c1c(NC(=O)CN2CCN(c3ccccc3OC)CC2)c2cc(C)ccc2n1C	102	-2	-1	143*	-42	1	135*	107	100
COc1ccc(N/C=C2/CCCCC2=O)cc1	119	-21	16	89	18	0.8	.	.	.
CCn1c(C(=O)Nc2ccsc2C(=O)OC)cc2sc(Cl)cc21	97	3	-6	165*	-75	1.1	138*	106	93
Cn1c(SCC(=O)N2CCN(c3ccccc3)CC2)nnc1-c1c[nH]c2ccccc12	94	7	-1	71	42	1	.	.	.
CCOC(=O)C1=C(C)NC(C)=C(C(=O)OCC)C1c1cc2ccc(C)cc2[nH]c1=O	93	8	-3	143*	-46	1	129	92	99
Cc1c(Cl)cccc1NC(=O)CNCc1ccccc1F	93	8	-4	105	-4	1	.	.	.
Cc1nn(-c2ccc(Cl)cc2)c2sc(C(=O)N3CCN(C(=O)c4ccco4)CC3)cc12	.	.	-1	.	.	1	.	.	.
CC1CCOC2(O1)C(=O)N(CN1CCN(c3ccccc3F)CC1)c1ccccc12 (stereo not given)	95	5	-7	148*	-54	1.1	119	99	82
COc1cccc(NC(=O)Nc2ccncc2)c1	97	2	8	94	12	0.9	.	.	.
O=C(NCCOc1ccccc1)c1ccccc1NC(=O)C1CCCO1 (stereo not given)	107	-9	-4	140*	-40	1	138*	120	131*
O=C(CCSCc1cccc(Cl)c1)NCCc1ccc(Cl)cc1	91	10	-3	109	-11	1	.	.	.
CCOC(=O)C(C(=O)Nc1nc2ccccc2s1)C1CCCCC1 (stereo not given)	103	-4	-6	143*	-49	1.1	124	109	100

Source: PubChem (several laboratories)
